Where “and” joins values, the source holds several entries; their conditions need not be identical. Equal values may be shown once.
System: Fibroblast
Assay: Multiplex assay against human fibroblast
Assay type: toxicity, cell-based
In short: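 Cells were classed with CellPathfinder machine-learning gating, first as Hoechst high-intensity objects or normal cells, then (normal cells) as healthy, pyknosed or fragmented nuclei, and finally (pyknosed cells) as mitotic or apoptotic. Staining of live cells at seeding used Hoechst33342, BioTracker Green Microtubule Cytoskeleton Dye, MitoTracker Red and Annexin V Alexa Fluor 680, with imaging on a CQ1 microscope at 37°C and 5% CO2 after compound addition. Tubulin, mitochondrial-mass and membrane-permeability phenotypes are per cents of healthy-nucleus cells.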

[1] = 12 h, 1 µM, compound concentration 1 uM
[2] = 12 h, 10 µM, compound concentration 10 uM
[3] = 24 h, 1 µM, compound concentration 1 uM
[4] = 24 h, 10 µM, compound concentration 10 uM
[5] = 48 h, 1 µM, compound concentration 1 uM
[6] = 48 h, 10 µM, compound concentration 10 uM

## O=c1nc2[nH]c3ccccc3nc-2c(=O)[nH]1 [ALLOXAZINE]
[1]
  Population Apoptotic (%): 56% and 37%
  Population Fragmented Nuclei (%): 16% and 26%
  Population Healthy Nuclei (%): 67% and 50%
  Population Hoechst High Intensity Objects (%): 5% and 3%
  Population Membrane Permeable-Phenotype (%): 0% and 6%
  Population Mitochondria Different-Phenotype (%): 2% and 3%
  Population Mitotic Cells (%): 43% and 62%
  Population Normal (%): 94% and 96%
  Population Pyknosed Nuclei (%): 16% and 23%
  Population Tubulin-Different-Phenotype (%): 23% and 33%
  Total Cell Count: 193 and 131
[2]
  Population Apoptotic (%): 33% and 41%
  Population Fragmented Nuclei (%): 23% and 41%
  Population Healthy Nuclei (%): 60% and 38%
  Population Hoechst High Intensity Objects (%): 4% and 1%
  Population Membrane Permeable-Phenotype (%): 3%
  Population Mitochondria Different-Phenotype (%): 5% and 15%
  Population Mitotic Cells (%): 66% and 58%
  Population Normal (%): 95% and 98%
  Population Pyknosed Nuclei (%): 15% and 20%
  Population Tubulin-Different-Phenotype (%): 23% and 57%
  Total Cell Count: 158 and 86
[3]
  Population Apoptotic (%): 52% and 36%
  Population Fragmented Nuclei (%): 17% and 31%
  Population Healthy Nuclei (%): 69% and 41%
  Population Hoechst High Intensity Objects (%): 3% and 4%
  Population Membrane Permeable-Phenotype (%): 0% and 2%
  Population Mitochondria Different-Phenotype (%): 2% and 0%
  Population Mitotic Cells (%): 47% and 63%
  Population Normal (%): 96% and 95%
  Population Pyknosed Nuclei (%): 12% and 27%
  Population Tubulin-Different-Phenotype (%): 21% and 31%
  Total Cell Count: 190 and 114
[4]
  Population Apoptotic (%): 47% and 64%
  Population Fragmented Nuclei (%): 19% and 45%
  Population Healthy Nuclei (%): 64% and 32%
  Population Hoechst High Intensity Objects (%): 3%
  Population Membrane Permeable-Phenotype (%): 0%
  Population Mitochondria Different-Phenotype (%): 2% and 7%
  Population Mitotic Cells (%): 52% and 35%
  Population Normal (%): 96%
  Population Pyknosed Nuclei (%): 15% and 21%
  Population Tubulin-Different-Phenotype (%): 22% and 50%
  Total Cell Count: 153 and 82
[5]
  Population Apoptotic (%): 71% and 39%
  Population Fragmented Nuclei (%): 14% and 30%
  Population Healthy Nuclei (%): 72% and 48%
  Population Hoechst High Intensity Objects (%): 9% and 3%
  Population Membrane Permeable-Phenotype (%): 0% and 9%
  Population Mitochondria Different-Phenotype (%): 1%
  Population Mitotic Cells (%): 28% and 60%
  Population Normal (%): 90% and 96%
  Population Pyknosed Nuclei (%): 13% and 20%
  Population Tubulin-Different-Phenotype (%): 23% and 56%
  Total Cell Count: 178 and 114
[6]
  Population Apoptotic (%): 55% and 45%
  Population Fragmented Nuclei (%): 26% and 49%
  Population Healthy Nuclei (%): 61% and 36%
  Population Hoechst High Intensity Objects (%): 6% and 2%
  Population Membrane Permeable-Phenotype (%): 2% and 3%
  Population Mitotic Cells (%): 44% and 54%
  Population Normal (%): 93% and 97%
  Population Pyknosed Nuclei (%): 11% and 13%
  Population Tubulin-Different-Phenotype (%): 29% and 51%
  Total Cell Count: 164 and 81

## CCCCC[C@H](O)/C=C/[C@H]1[C@H](O)CC(=O)[C@@H]1CCCCCCC(=O)O [ALPROSTADIL]
[1]
  Population Apoptotic (%): 61% and 43%
  Population Fragmented Nuclei (%): 16% and 23%
  Population Healthy Nuclei (%): 71% and 57%
  Population Hoechst High Intensity Objects (%): 0% and 4%
  Population Membrane Permeable-Phenotype (%): 0% and 10%
  Population Mitochondria Different-Phenotype (%): 1% and 2%
  Population Mitotic Cells (%): 38% and 56%
  Population Normal (%): 99% and 95%
  Population Pyknosed Nuclei (%): 12% and 18%
  Total Cell Count: 150 and 169
[2]
  Population Apoptotic (%): 36% and 34%
  Population Healthy Nuclei (%): 75% and 43%
  Population Membrane Permeable-Phenotype (%): 2% and 11%
  Population Mitochondria Different-Phenotype (%): 4% and 1%
  Population Mitotic Cells (%): 63% and 65%
  Population Normal (%): 94% and 83%
  Population Pyknosed Nuclei (%): 17% and 31%
  Population Tubulin-Different-Phenotype (%): 26% and 45%
  Total Cell Count: 136 and 146
[3]
  Population Apoptotic (%): 25% and 43%
  Population Fragmented Nuclei (%): 15% and 22%
  Population Healthy Nuclei (%): 73% and 53%
  Population Hoechst High Intensity Objects (%): 0% and 2%
  Population Membrane Permeable-Phenotype (%): 0% and 8%
  Population Mitochondria Different-Phenotype (%): 1% and 8%
  Population Mitotic Cells (%): 75% and 56%
  Population Normal (%): 99% and 97%
  Population Pyknosed Nuclei (%): 10% and 24%
  Population Tubulin-Different-Phenotype (%): 15% and 40%
  Total Cell Count: 147 and 165
[4]
  Population Apoptotic (%): 63% and 30%
  Population Fragmented Nuclei (%): 14% and 27%
  Population Healthy Nuclei (%): 69% and 45%
  Population Membrane Permeable-Phenotype (%): 0% and 16%
  Population Mitochondria Different-Phenotype (%): 2% and 3%
  Population Mitotic Cells (%): 36% and 69%
  Population Normal (%): 97% and 86%
  Population Pyknosed Nuclei (%): 15% and 26%
  Total Cell Count: 147 and 157
[5]
  Population Apoptotic (%): 32% and 55%
  Population Fragmented Nuclei (%): 18% and 26%
  Population Healthy Nuclei (%): 62% and 51%
  Population Hoechst High Intensity Objects (%): 1% and 3%
  Population Membrane Permeable-Phenotype (%): 1% and 6%
  Population Mitochondria Different-Phenotype (%): 4% and 8%
  Population Mitotic Cells (%): 67% and 44%
  Population Normal (%): 98% and 96%
  Population Pyknosed Nuclei (%): 18% and 21%
  Population Tubulin-Different-Phenotype (%): 30% and 44%
  Total Cell Count: 152 and 162
[6]
  Population Apoptotic (%): 62% and 48%
  Population Fragmented Nuclei (%): 11% and 33%
  Population Healthy Nuclei (%): 62% and 44%
  Population Mitochondria Different-Phenotype (%): 7%
  Population Mitotic Cells (%): 37% and 51%
  Population Normal (%): 97% and 83%
  Population Pyknosed Nuclei (%): 26% and 22%
  Population Tubulin-Different-Phenotype (%): 34% and 60%
  Total Cell Count: 144

From ChEMBL document CHEMBL5724801, “EUbOPEN Chemogenomics Library - Multiplex” (2024)
